ChEMBL document CHEMBL4130539, “Novel ureidopropanamide based N-formyl peptide receptor 2 (FPR2) agonists with potential application for central nervous system disorders characterized by neuroinflammation” (Eur J Med Chem, 2017)
Activity calls are given as the source filed them. The rule behind the calls is not given here.

What was measured:
[1] = Intrinsic clearance in rat liver microsomes at 10 uM preincubated for 10 mins followed by NADPH addition by liquid chromatographic method; type: ADME, microsome
[2] = test system: Microglia; experiment: Anti-inflammatory activity in Sprague-Dawley rat primary microglia cells assessed as inhibition of LPS-induced TNFalpha level up to 10 uM pretreated for 1 hr followed by LPS stimulation for 24 hrs in presence of FPR2 antagonist WRW4 by ELISA; type: functional, cell-based
How it was run: (§1)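 Primary microglia from cortices of 1–2-day-old Sprague-Dawley rats, shaken off mixed cultures at day 9 in vitro, >95% Iba-1/CD11b-positive, used 2 days after plating. Agonist added 1 h before LPS (E. coli 0111:B4, 100 ng/ml) for 24 h; WRW4 given 30 min before agonist where stated. Medium NO by Griess reaction (540 nm); TNF-α and IL-1β by ELISA. Data as % of vehicle-treated control.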

[3] = test system: Microglia; experiment: Anti-inflammatory activity in Sprague-Dawley rat primary microglia cells assessed as inhibition of LPS-induced TNFalpha level up to 10 uM pretreated for 1 hr followed by LPS stimulation for 24 hrs by ELISA; type: functional, cell-based; how it was run: as §1
[4] = test system: Microglia; experiment: Anti-inflammatory activity in Sprague-Dawley rat primary microglia cells assessed as inhibition of LPS-induced IL-1beta level up to 10 uM pretreated for 1 hr followed by LPS stimulation for 24 hrs by ELISA; type: functional, cell-based; how it was run: as §1
[5] = molecular target: T1, N-formyl peptide receptor 2 (Homo sapiens) (UniProt P25090); experiment: Agonist activity at FPR2 in human neutrophils assessed as induction of calcium mobilization measured every 5 secs for 240 secs by Fluo-4-AM dye based fluorometric method relative to fMLF
T1 sequence (whole entry): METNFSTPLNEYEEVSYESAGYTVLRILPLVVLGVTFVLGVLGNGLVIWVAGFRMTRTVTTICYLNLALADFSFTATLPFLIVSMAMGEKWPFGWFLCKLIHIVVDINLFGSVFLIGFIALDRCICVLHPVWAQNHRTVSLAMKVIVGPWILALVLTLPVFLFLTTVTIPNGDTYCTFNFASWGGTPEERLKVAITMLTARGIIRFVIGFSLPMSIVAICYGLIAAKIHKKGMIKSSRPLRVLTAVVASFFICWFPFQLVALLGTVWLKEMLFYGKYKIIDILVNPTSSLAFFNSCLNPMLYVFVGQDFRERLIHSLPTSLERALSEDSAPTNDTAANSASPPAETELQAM

[6] = molecular target: T1, N-formyl peptide receptor 2 (Homo sapiens); experiment: Agonist activity at human FPR2 expressed in human HL60 cells assessed as induction of calcium mobilization measured every 5 secs for 240 secs by Fluo-4-AM dye based fluorometric method relative to WKYMVM; type: functional, cell-based
[7] = test system: Microglia; experiment: Cytotoxicity against Sprague-Dawley rat primary microglia cells assessed as cell death at 0.5 to 10 uM after 24 hrs by LDH assay; type: cell-based
[8] = Half life in rat liver microsomes at 10 uM preincubated for 10 mins followed by NADPH addition by liquid chromatographic method; type: ADME, microsome
[9] = test system: Microglia; experiment: Proinflammatory activity in Sprague-Dawley rat primary microglia cells assessed as induction of IL-1beta level up to 10 uM after 24 hrs in presence of FPR2 antagonist WRW4 by ELISA; type: cell-based
How it was run: (§2)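 Rat primary cortical microglia (Sprague-Dawley pups, 1–2 days old, >95% Iba-1/CD11b-positive) given agonist without LPS for 24 h; WRW4 added 30 min before agonist where indicated. Supernatant NO measured with Griess reagent (540 nm, 10 min room temperature); TNF-α and IL-1β by ELISA. Values normalized to vehicle-treated cells (100%).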

[10] = test system: Microglia; experiment: Cytotoxicity against Sprague-Dawley rat primary microglia cells assessed as cell death at 50 uM after 24 hrs by LDH assay; type: cell-based
[11] = test system: Microglia; experiment: Proinflammatory activity in Sprague-Dawley rat primary microglia cells assessed as induction of NO level up to 10 uM after 24 hrs by Griess reagent based assay; type: cell-based; how it was run: as §2
[12] = test system: Microglia; experiment: Cytoprotection against LPS-induced cell death in Sprague-Dawley rat primary microglia cells at 1 to 5 uM pretreated for 1 hr followed by LPS stimulation for 24 hrs by LDH assay; type: functional, cell-based
[13] = Efflux ratio of apparent permeability in hCMEC/D3 cells at 5 to 10 uM after 2 hrs by UV-spectroscopic method; type: ADME, cell-based; conditions: human, hcmec/d3, 2 h
[14] = molecular target: T2, N-formyl peptide receptor 2 (Homo sapiens, UniProt P25090); experiment: Agonist activity at human FPR2 expressed in human HL60 cells assessed as induction of calcium mobilization measured every 5 secs for 240 secs by Fluo-4-AM dye based fluorometric method; type: functional, cell-based; conditions: read-out: EC50
T2 sequence (P25090 whole entry): T1 sequence (whole entry)

[15] = test system: Microglia; experiment: Proinflammatory activity in Sprague-Dawley rat primary microglia cells assessed as induction of TNFalpha level up to 10 uM after 24 hrs in presence of FPR2 antagonist WRW4 by ELISA; type: cell-based; how it was run: as §2
[16] = molecular target: T2, N-formyl peptide receptor 2; experiment: Agonist activity at FPR2 in human neutrophils assessed as induction of calcium mobilization measured every 5 secs for 240 secs by Fluo-4-AM dye based fluorometric method; type: functional; conditions: read-out: EC50
[17] = test system: Microglia; experiment: Anti-inflammatory activity in Sprague-Dawley rat primary microglia cells assessed as inhibition of LPS-induced IL-1beta level up to 10 uM pretreated for 1 hr followed by LPS stimulation for 24 hrs in presence of FPR2 antagonist WRW4 by ELISA; type: functional, cell-based; how it was run: as §1
[18] = Metabolic stability in rat liver microsomes assessed as parent compound remaining at 10 uM preincubated for 10 mins followed by NADPH addition measured after 30 mins by liquid chromatographic method; type: ADME, microsome; conditions: 0.5 h
[19] = test system: Microglia; experiment: Anti-inflammatory activity in Sprague-Dawley rat primary microglia cells assessed as inhibition of LPS-induced NO level up to 10 uM pretreated for 1 hr followed by LPS stimulation for 24 hrs in presence of FPR2 antagonist WRW4 by Griess reagent based assay; type: functional, cell-based; how it was run: as §1
[20] = molecular target: T3, fMet-Leu-Phe receptor (Homo sapiens) (UniProt P21462); experiment: Agonist activity at human FPR1 expressed in human HL60 cells assessed as induction of calcium mobilization measured every 5 secs for 240 secs by Fluo-4-AM dye based fluorometric method relative to fMLF; type: functional, cell-based
T3 sequence (whole entry): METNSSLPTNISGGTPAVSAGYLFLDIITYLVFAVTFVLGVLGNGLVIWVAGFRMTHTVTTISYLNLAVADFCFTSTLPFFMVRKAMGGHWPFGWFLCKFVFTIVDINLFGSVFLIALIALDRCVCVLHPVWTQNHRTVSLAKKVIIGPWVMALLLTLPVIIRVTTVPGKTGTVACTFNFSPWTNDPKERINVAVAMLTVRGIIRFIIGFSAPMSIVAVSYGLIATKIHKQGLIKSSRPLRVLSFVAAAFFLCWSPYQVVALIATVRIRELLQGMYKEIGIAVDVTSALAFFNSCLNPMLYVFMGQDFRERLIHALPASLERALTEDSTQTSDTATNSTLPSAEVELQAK

[21] = test system: Microglia; experiment: Cytotoxicity against Sprague-Dawley rat primary microglia cells assessed as reduction in cell viability at 50 uM after 24 hrs by MTT assay; type: cell-based
[22] = test system: Microglia; experiment: Proinflammatory activity in Sprague-Dawley rat primary microglia cells assessed as induction of TNFalpha level up to 10 uM after 24 hrs by ELISA; type: cell-based; how it was run: as §2
[23] = test system: Microglia; experiment: Proinflammatory activity in Sprague-Dawley rat primary microglia cells assessed as induction of NO level up to 10 uM after 24 hrs in presence of FPR2 antagonist WRW4 by Griess reagent based assay; type: cell-based; how it was run: as §2
[24] = test system: Microglia; experiment: Cytoprotection against LPS-induced cell death in Sprague-Dawley rat primary microglia cells at 0.5 to 50 uM pretreated for 1 hr followed by LPS stimulation for 24 hrs by MTT assay; type: functional, cell-based
[25] = test system: Microglia; experiment: Cytotoxicity against Sprague-Dawley rat primary microglia cells assessed as reduction in cell viability at 0.5 to 10 uM after 24 hrs by MTT assay; type: cell-based
[26] = test system: Microglia; experiment: Proinflammatory activity in Sprague-Dawley rat primary microglia cells assessed as induction of IL-1beta level up to 10 uM after 24 hrs by ELISA; type: cell-based; how it was run: as §2
[27] = test system: Microglia; experiment: Anti-inflammatory activity in Sprague-Dawley rat primary microglia cells assessed as inhibition of LPS-induced NO level at 5 to 10 uM pretreated for 1 hr followed by LPS stimulation for 24 hrs by Griess reagent based assay; type: functional, cell-based; how it was run: as §1
[28] = molecular target: T4, fMet-Leu-Phe receptor (Homo sapiens, UniProt P21462); experiment: Agonist activity at human FPR1 expressed in human HL60 cells assessed as induction of calcium mobilization measured every 5 secs for 240 secs by Fluo-4-AM dye based fluorometric method; type: functional, cell-based; conditions: read-out: EC50
T4 sequence (P21462 whole entry): T3 sequence (whole entry)

[29] = test system: Microglia; experiment: Anti-inflammatory activity in Sprague-Dawley rat primary microglia cells assessed as inhibition of LPS-induced IL-1beta level at 0.05 to 0.1 uM pretreated for 1 hr followed by LPS stimulation for 24 hrs by ELISA; type: functional, cell-based; how it was run: as §1
[30] = test system: Microglia; experiment: Anti-inflammatory activity in Sprague-Dawley rat primary microglia cells assessed as inhibition of LPS-induced TNFalpha level at 0.05 to 0.1 uM pretreated for 1 hr followed by LPS stimulation for 24 hrs by ELISA; type: functional, cell-based; how it was run: as §1
[31] = test system: Microglia; experiment: Anti-inflammatory activity in Sprague-Dawley rat primary microglia cells assessed as inhibition of LPS-induced NO level up to 10 uM pretreated for 1 hr followed by LPS stimulation for 24 hrs by Griess reagent based assay; type: functional, cell-based; how it was run: as §1
[32] = molecular target: T2, N-formyl peptide receptor 2; experiment: Agonist activity at human FPR2 expressed in human HL60 cells assessed as induction of calcium mobilization; type: functional, cell-based
[33] = molecular target: T1, N-formyl peptide receptor 2 (Homo sapiens); experiment: Agonist activity at human FPR2 expressed in human HL60 cells assessed as induction of calcium mobilization relative to control; type: functional, cell-based
[34] = molecular target: T4, fMet-Leu-Phe receptor; experiment: Agonist activity at human FPR1 expressed in human HL60 cells assessed as induction of calcium mobilization; type: functional, cell-based

N#Cc1ccc(C[C@H](NC(=O)Nc2ccc([N+](=O)[O-])cc2)C(=O)NCC2(c3ccccc3)CC2)cc1
Microsomal intrinsic clearance (CLint) [1]: 5.78 µL/min/mg | inhibition [2]: Active | inhibition [3]: Active | inhibition [4]: Active | Efficacy [5]: 115% | Efficacy [6]: 100% | Activity [7]: Non-Toxic | t1/2 [8]: 120 min | Activity [9]: Non-Toxic | Activity [10]: Toxic | Activity [11]: Non-Toxic | Activity [12]: Active | Ratio [13]: 5.06 | EC50 [14]: 630 nM | Activity [15]: Non-Toxic | EC50 [16]: 2500 nM | inhibition [17]: Active | Stability [18]: 56% | inhibition [19]: Active | Efficacy [20]: 75% | Activity [21]: Toxic | Activity [22]: Non-Toxic | Activity [23]: Non-Toxic | Activity [24]: inactive | Activity [25]: Non-Toxic | Activity [26]: Non-Toxic | inhibition [27]: Active | EC50 [28]: 2800 nM

N#Cc1ccc(C[C@H](NC(=O)Nc2ccc(F)cc2)C(=O)NCC2(c3ccc(F)c(Cl)c3)CC2)cc1
Microsomal intrinsic clearance (CLint) [1]: 14.4 µL/min/mg | inhibition [2]: inactive | inhibition [29]: inactive | inhibition [3]: Active | inhibition [4]: Active | Efficacy [5]: 130% | Efficacy [6]: 80% | Activity [7]: Non-Toxic | inhibition [30]: inactive | t1/2 [8]: 48 min | Activity [9]: Non-Toxic | Activity [10]: Toxic | Activity [11]: Non-Toxic | Activity [12]: Active | Ratio [13]: 2.6 | EC50 [14]: 3900 nM | Activity [15]: Non-Toxic | EC50 [16]: 190 nM | inhibition [17]: inactive | Stability [18]: 33% | Efficacy [20]: 55% | Activity [21]: Toxic | Activity [22]: Non-Toxic | Activity [23]: Non-Toxic | Activity [24]: inactive | Activity [25]: Non-Toxic | Activity [26]: Non-Toxic | inhibition [31]: inactive | EC50 [28]: 5200 nM

O=C(Nc1ccc([N+](=O)[O-])cc1)N[C@@H](Cc1c[nH]c2ccccc12)C(=O)NCC1(c2ccccc2)CC1
EC50 [32]: 7.6 µM | Stability [18]: 11% | Efficacy [33]: 60%

O=C(Nc1ccc([N+](=O)[O-])cc1)N[C@H](Cc1cccnc1)C(=O)NCC1(c2ccccc2)CC1
Microsomal intrinsic clearance (CLint) [1]: 7 µL/min/mg | inhibition [3]: Active | inhibition [4]: Active | Efficacy [5]: 90% | Efficacy [6]: 60% | Activity [7]: Non-Toxic | t1/2 [8]: 99 min | Activity [9]: Non-Toxic | Activity [10]: Toxic | Activity [11]: Non-Toxic | Activity [12]: Active | Ratio [13]: 3.7 | EC50 [14]: 2900 nM | Activity [15]: Non-Toxic | EC50 [16]: 120 nM | inhibition [17]: inactive | Stability [18]: 45% | Efficacy [20]: 145% | Activity [22]: Non-Toxic | Activity [23]: Non-Toxic | Activity [24]: inactive | Activity [25]: Non-Toxic | Activity [26]: Non-Toxic | inhibition [31]: inactive | EC50 [28]: 1500 nM

COc1ccc(NC(=O)N[C@@H](Cc2c[nH]c3ccccc23)C(=O)NCC2(c3ccc(OC)cn3)CCCCC2)cc1
Stability [18]: 4% | EC50 [34]: 260 nM
